According to the array DNA melting data of Ke et al. (doi:10.1101/2024.01.08.574731):

What was measured:
[1] = folding enthalpy; higher = less favourable; fluorescence melt of hairpins on a sequencing array, two-state fit; details: sodium 0.088 M
Procedure, shortened: (§1)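 Melting temperature and folding enthalpy were obtained by bootstrapped two-state fitting. Fits used Cy3 fluorescence of library hairpins with annealed Cy3 and quencher oligos on a sequenced MiSeq flow cell, imaged in 50 mM Na-HEPES pH 8.0, 25 mM NaCl in 2.5 °C steps up to 60 °C and normalised to pre-quench Cy3 and control constructs. Four replicates were combined by inverse-variance weighting, and fitted temperatures were raised by 9.35 °C to match UV melts.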

[2] = melting temperature; fluorescence melt of hairpins on a sequencing array, two-state fit, raised by 9.35 °C to match UV melts; details: sodium 0.088 M
Procedure, shortened: as §1

| Sequence | folding enthalpy [1] [kcal/mol] | Tm [2] [°C] |
| --- | --- | --- |
| GATCGGAGTCCGATC ((((((...)))))) | -38.6 | 54 |
| GATCGGATCACCGATC ((((((....)))))) | -34 | 57.5 |
| GATCGGCAAGCCGATC ((((((....)))))) | -30.5 | 67 |
| GATCGGCACACCGATC ((((((....)))))) | -39.6 | 59 |
| GATCGGCACCCCGATC ((((((....)))))) | -31.8 | 56.6 |
| GATCGGCACGCCGATC ((((((....)))))) | -31.6 | 67.8 |
| GATCGGCATGCCGATC ((((((....)))))) | -44.7 | 67.4 |
| GATCGGCATTCCGATC ((((((....)))))) | -37.6 | 57 |
| GATCGGCCCACCGATC ((((((....)))))) | -41.5 | 58.2 |
| GATCGGCCGCCCGATC ((((((....)))))) | -40.4 | 60.5 |
| GATCGGCCTCCCGATC ((((((....)))))) | -35 | 55.8 |
| GATCGGCGAAAGCCAATC (((.(((....))).))) | -17.1 | 43.7 |
| GATCGGCGACCCGATC ((((((....)))))) | -34.2 | 55.6 |
| GATCGGCGACCGATC ((((((...)))))) | -34.2 | 56.4 |
| GATCGGCGGCCCGATC ((((((....)))))) | -35.4 | 55.5 |
| GATCGGCGGCCGATC ((((((...)))))) | -49.3 | 58.1 |
| GATCGGCGGGCCGATC ((((((....)))))) | -38.9 | 66.9 |
| GATCGGCGTACCGATC ((((((....)))))) | -38.2 | 59.5 |
| GATCGGCGTCCCGATC ((((((....)))))) | -40.3 | 55.4 |
| GATCGGGAACCCGATC ((((((....)))))) | -42.4 | 63.7 |
| GATCGGGACGCCGATC ((((((....)))))) | -36.6 | 59.5 |
| GATCGGGCAACCGATC ((((((....)))))) | -34.4 | 65.4 |
| GATCGGGCAGCCGATC ((((((....)))))) | -40.3 | 59.3 |
| GATCGGGCCACCGATC ((((((....)))))) | -39.5 | 67.5 |

| Sequence | folding enthalpy [1] [kcal/mol] | Tm [2] [°C] |
| --- | --- | --- |
| GATCGGGCTCCGATC ((((((...)))))) | -35.8 | 58.3 |
| GATCGGGGAAACCTGATC ((((.((....)).)))) | -43.8 | 49.2 |
| GATCGGGGCACCGATC ((((((....)))))) | -34.9 | 65.9 |
| GATCGGGGCCCCGATC ((((((....)))))) | -55 | 68.6 |
| GATCGGGGCGCCGATC ((((((....)))))) | -39 | 58.4 |
| GATCGGGGCTCCGATC ((((((....)))))) | -34.5 | 59.4 |
| GATCGGGGTCCCGATC ((((((....)))))) | -39.5 | 61 |
| GATCGGGTCCCCGATC ((((((....)))))) | -40.4 | 61.3 |
| GATCGGGTTACCGATC ((((((....)))))) | -35.8 | 67.3 |
| GATCGGTAAACCGATC ((((((....)))))) | -40.7 | 56.2 |
| GATCGGTAGACCGATC ((((((....)))))) | -41.1 | 57 |
| GATCGGTCTCCCGATC ((((((....)))))) | -41 | 56.1 |
| GATCGGTGCGCCGATC ((((((....)))))) | -36.9 | 66.9 |
| GATCGGTGGCCCGATC ((((((....)))))) | -37.6 | 57.1 |
| GATCGGTGTACCGATC ((((((....)))))) | -36.3 | 65.8 |
| GATCGGTGTGCCGATC ((((((....)))))) | -33.2 | 64.8 |
| GATCGGTTCCCGATC ((((((...)))))) | -39.3 | 59.3 |
| GATCGGTTCGCCGATC ((((((....)))))) | -45 | 61.4 |
| GATCGGTTGCCGATC ((((((...)))))) | -28.6 | 59.1 |
| GATCGGTTTCCGATC ((((((...)))))) | -34.7 | 59 |
| GATCGTAAAGACGATC ((((((....)))))) | -31.4 | 51.1 |
| GATCGTAACAACGATC ((((((....)))))) | -35.4 | 55 |
| GATCGTAACCACGATC ((((((....)))))) | -35.8 | 54.8 |
| GATCGTAAGAACGATC ((((((....)))))) | -35.1 | 50.5 |

| Sequence | folding enthalpy [1] [kcal/mol] | Tm [2] [°C] |
| --- | --- | --- |
| GATCGTAAGACGATC ((((((...)))))) | -42.3 | 54.2 |
| GATCGTAATACGATC ((((((...)))))) | -41.5 | 53.5 |
| GATCGTACATACGATC ((((((....)))))) | -41.2 | 54.9 |
| GATCGTACCAACGATC ((((((....)))))) | -36.7 | 55.5 |
| GATCGTACCCACGATC ((((((....)))))) | -40 | 54.1 |
| GATCGTAGGACGATC ((((((...)))))) | -44.2 | 54.7 |
| GATCGTAGTAACGATC ((((((....)))))) | -41.5 | 55.7 |
| GATCGTATAGACGATC ((((((....)))))) | -38.1 | 53 |
| GATCGTATGGACGATC ((((((....)))))) | -27 | 56.5 |
| GATCGTATGTACGATC ((((((....)))))) | -37.7 | 56.8 |
| GATCGTATTACGATC ((((((...)))))) | -36.1 | 57 |
| GATCGTATTCACGATC ((((((....)))))) | -34.7 | 55.1 |
| GATCGTCATTACGATC ((((((....)))))) | -38.5 | 54.8 |
| GATCGTCCAGACGATC ((((((....)))))) | -42.3 | 59.8 |
| GATCGTCCGACGATC ((((((...)))))) | -40.9 | 53.9 |
| GATCGTCCTGACGATC ((((((....)))))) | -46.3 | 59.4 |
| GATCGTCGAGACGATC ((((((....)))))) | -36.9 | 60 |
| GATCGTCGCAACGATC ((((((....)))))) | -38.1 | 56.2 |
| GATCGTCGGACGATC ((((((...)))))) | -38.9 | 53.8 |
| GATCGTCGTACGATC ((((((...)))))) | -29.3 | 60.4 |
| GATCGTCGTCACGATC ((((((....)))))) | -40.6 | 53.5 |
| GATCGTCGTGACGATC ((((((....)))))) | -50 | 63.4 |
| GATCGTCTAAACGATC ((((((....)))))) | -43 | 56.1 |
| GATCGTCTACACGATC ((((((....)))))) | -39.8 | 53.9 |

| Sequence | folding enthalpy [1] [kcal/mol] | Tm [2] [°C] |
| --- | --- | --- |
| GATCGTCTGGACGATC ((((((....)))))) | -42.6 | 57.5 |
| GATCGTCTTGACGATC ((((((....)))))) | -35.9 | 66.3 |
| GATCGTGACACGATC ((((((...)))))) | -40.4 | 59.9 |
| GATCGTGAGCACGATC ((((((....)))))) | -37.1 | 55.9 |
| GATCGTGATTACGATC ((((((....)))))) | -38.8 | 56 |
| GATCGTGCGAAAGCAATC (((..(((....)))))) | -6.96 | 23.5 |
| GATCGTGCGACGATC ((((((...)))))) | -38.4 | 56.8 |
| GATCGTGCTACGATC ((((((...)))))) | -41 | 57.3 |
| GATCGTGGAAACGTGATC ((((..(....)..)))) | -17.1 | 37.3 |
| GATCGTGGATACGATC ((((((....)))))) | -51.4 | 60.7 |
| GATCGTGTCTACGATC ((((((....)))))) | -38.3 | 59.8 |
| GATCGTGTGACGATC ((((((...)))))) | -40.1 | 54.7 |
| GATCGTGTGCACGATC ((((((....)))))) | -39.3 | 59.9 |
| GATCGTTAAAACGATC ((((((....)))))) | -35.6 | 54.5 |
| GATCGTTAAACGATC ((((((...)))))) | -34.6 | 53.2 |
| GATCGTTATGACGATC ((((((....)))))) | -38.6 | 55.9 |
| GATCGTTCACACGATC ((((((....)))))) | -40.3 | 54.5 |
| GATCGTTCATACGATC ((((((....)))))) | -46.9 | 54.9 |
| GATCGTTCCCACGATC ((((((....)))))) | -43.2 | 53.8 |
| GATCGTTCGAACGATC ((((((....)))))) | -53.9 | 56.6 |
| GATCGTTCGACGATC ((((((...)))))) | -38.2 | 55.7 |
| GATCGTTGAGACGATC ((((((....)))))) | -39.4 | 58.1 |
| GATCGTTGGAACGATC ((((((....)))))) | -42.4 | 54.4 |
| GATCGTTGGTACGATC ((((((....)))))) | -38.4 | 55.2 |
